Data as given in ChEMBL document CHEMBL1156980, “Synthesis and biological evaluation of 8-oxoadenine derivatives as toll-like receptor 7 agonists introducing the antedrug concept” (J Med Chem, 2010).
Activity calls are given as the source filed them. The rule behind the calls is not given here.

Tests used:
Toll-like receptor 7 = molecular target: T1, Toll-like receptor 7 (Homo sapiens, UniProt Q9NYK1); assay: Agonist activity at human TLR7 expressed in HEK293 cells coexpressing pNiFty2-SEAP reporter by reporter gene assay; assay type: functional, cell-based
T1 sequence (Q9NYK1 whole entry): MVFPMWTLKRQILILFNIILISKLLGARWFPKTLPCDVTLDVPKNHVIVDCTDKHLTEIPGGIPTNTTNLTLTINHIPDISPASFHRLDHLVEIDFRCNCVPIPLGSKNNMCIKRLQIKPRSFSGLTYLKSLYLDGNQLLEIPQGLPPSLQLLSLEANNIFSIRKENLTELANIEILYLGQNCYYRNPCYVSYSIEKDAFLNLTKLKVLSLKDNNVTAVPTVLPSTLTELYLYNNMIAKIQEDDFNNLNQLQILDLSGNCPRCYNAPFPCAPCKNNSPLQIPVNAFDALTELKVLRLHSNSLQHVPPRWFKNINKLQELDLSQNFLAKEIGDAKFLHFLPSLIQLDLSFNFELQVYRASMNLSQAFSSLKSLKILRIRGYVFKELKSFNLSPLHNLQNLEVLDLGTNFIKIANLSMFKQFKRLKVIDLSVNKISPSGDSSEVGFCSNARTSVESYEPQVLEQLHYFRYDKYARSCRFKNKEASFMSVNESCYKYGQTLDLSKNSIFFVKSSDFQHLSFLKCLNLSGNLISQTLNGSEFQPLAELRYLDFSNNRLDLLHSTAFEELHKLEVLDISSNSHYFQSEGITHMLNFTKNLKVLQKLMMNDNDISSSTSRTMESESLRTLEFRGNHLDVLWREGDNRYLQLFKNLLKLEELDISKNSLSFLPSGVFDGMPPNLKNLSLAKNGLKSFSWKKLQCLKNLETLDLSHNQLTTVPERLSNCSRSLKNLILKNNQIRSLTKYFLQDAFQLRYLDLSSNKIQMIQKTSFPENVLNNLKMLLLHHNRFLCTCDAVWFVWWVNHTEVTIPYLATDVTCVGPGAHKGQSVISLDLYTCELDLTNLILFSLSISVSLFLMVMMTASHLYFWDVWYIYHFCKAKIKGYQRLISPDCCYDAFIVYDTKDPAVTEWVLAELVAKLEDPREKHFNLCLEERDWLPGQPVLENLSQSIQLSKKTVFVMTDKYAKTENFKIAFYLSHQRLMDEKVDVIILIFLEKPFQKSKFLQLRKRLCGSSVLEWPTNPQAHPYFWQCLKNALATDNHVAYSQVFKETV
Method in brief: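 HEK293 cells stably transfected with human TLR7 and an NF-kB-driven SEAP reporter; agonist activity read as reporter output and expressed as EC50.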

[1] = Half life in human plasma by […] analysis
PBMC [2] = assay: Induction of type 1 IFN secretion in human PBMC at 30 nM after 18 hrs by ELISA; assay type: cell-based; settings: 0.03 µM
PBMC [3] = assay: Induction of type 1 IFN secretion in human PBMC at 100 nM after 18 hrs by ELISA; assay type: cell-based; settings: 0.1 µM
PBMC [4] = assay: Induction of type 1 IFN secretion in human PBMC at 300 nM after 18 hrs by ELISA; assay type: cell-based; settings: 0.3 µM
PBMC [5] = assay: Induction of type 1 IFN secretion in human PBMC at 1000 nM after 18 hrs by ELISA; assay type: cell-based; settings: 1 µM
PBMC [6] = assay: Induction of type 1 IFN secretion in human PBMC at 3000 nM after 18 hrs by ELISA; assay type: cell-based; settings: 3 µM
Method in brief: (§1)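 Human peripheral blood mononuclear cells incubated with compound; IFN in culture supernatants quantified by human ELISA.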

PBMC [7] = assay: Induction of type 1 IFN secretion in human PBMC at 10000 nM after 18 hrs by ELISA; assay type: cell-based; settings: 10 µM; method in brief: as §1
PBMC [8] = assay: Induction of type 1 IFN secretion in human PBMC at 10 nM after 18 hrs by ELISA; assay type: cell-based; settings: 0.01 µM
Rattus norvegicus [9] = assay: Antiinflammatory activity in ovalbumin and […] hydroxide adjuvant-sensitized Brown Norway rat assessed as inhibition of allergen-induced eosinophils influx at 1 mg/kg, intratracheally administered 2 hrs before allergen challenge measured after 24 hrs; assay type: functional, organism-based; set-up: dose 1 mg/kg
Rattus norvegicus [10] = assay: Induction of IFN secretion in Brown Norway rat plasma at 0.1 mg/kg, intratracheally measured after 2 to 24 hrs by CPE reduction assay; assay type: organism-based; set-up: dose 0.1 mg/kg, route endotracheal; settings: in vivo, inhaled_or_intranasal
Rattus norvegicus [11] = assay: Induction of IFN secretion in Brown Norway rat plasma at up to 10 mg/kg, intratracheally measured after 2 to 24 hrs by CPE reduction assay; assay type: organism-based; set-up: dose 10 mg/kg, route endotracheal; settings: in vivo, inhaled_or_intranasal
Toll-like receptor 8 = molecular target: T2, Toll-like receptor 8 (Homo sapiens, UniProt Q9NR97); assay: Agonist activity at TLR8; assay type: functional
T2 sequence (Q9NR97 whole entry): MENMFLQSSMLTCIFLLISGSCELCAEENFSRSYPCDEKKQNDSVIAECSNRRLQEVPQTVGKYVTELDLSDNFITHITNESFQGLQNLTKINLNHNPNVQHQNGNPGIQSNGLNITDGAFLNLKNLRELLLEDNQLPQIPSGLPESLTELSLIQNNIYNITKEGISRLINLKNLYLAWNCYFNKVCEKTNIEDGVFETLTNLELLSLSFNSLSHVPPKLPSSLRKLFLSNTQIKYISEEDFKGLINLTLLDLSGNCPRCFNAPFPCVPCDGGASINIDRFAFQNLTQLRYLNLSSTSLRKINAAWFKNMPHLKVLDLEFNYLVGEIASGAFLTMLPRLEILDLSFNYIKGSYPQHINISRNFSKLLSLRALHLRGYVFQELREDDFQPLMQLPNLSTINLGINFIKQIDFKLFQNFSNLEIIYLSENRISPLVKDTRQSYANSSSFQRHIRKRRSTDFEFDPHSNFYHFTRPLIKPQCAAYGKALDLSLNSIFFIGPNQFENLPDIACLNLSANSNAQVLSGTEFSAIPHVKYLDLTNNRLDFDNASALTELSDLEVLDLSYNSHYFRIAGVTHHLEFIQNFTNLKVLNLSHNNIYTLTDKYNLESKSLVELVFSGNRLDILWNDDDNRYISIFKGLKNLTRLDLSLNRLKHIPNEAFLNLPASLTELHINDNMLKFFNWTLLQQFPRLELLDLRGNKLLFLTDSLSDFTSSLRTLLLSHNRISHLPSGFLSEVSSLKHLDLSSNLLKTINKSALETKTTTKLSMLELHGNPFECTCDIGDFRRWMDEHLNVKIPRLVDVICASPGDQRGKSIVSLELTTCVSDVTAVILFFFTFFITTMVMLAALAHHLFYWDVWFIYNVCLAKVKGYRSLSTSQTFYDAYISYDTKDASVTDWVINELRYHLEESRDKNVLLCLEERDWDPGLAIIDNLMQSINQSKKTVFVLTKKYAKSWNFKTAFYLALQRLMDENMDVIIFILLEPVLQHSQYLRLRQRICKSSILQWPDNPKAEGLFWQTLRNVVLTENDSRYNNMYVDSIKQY

[12] = Half life in rat plasma by […] analysis; assay type: ADME, cell-free
PBMC [13] = assay: Induction of type 1 IFN secretion in human PBMC at 3 nM after 18 hrs by ELISA; assay type: cell-based; settings: 0.003 µM
Rattus norvegicus [14] = assay: Antiinflammatory activity in ovalbumin and […] hydroxide adjuvant-sensitized intratracheally dosed Brown Norway rat assessed as inhibition of allergen-induced eosinophils influx administered 2 hrs before allergen challenge measured after 24 hrs; assay type: functional, organism-based

Compound	EC50 (Toll-like receptor 7) [nM]	half-life [1] [min]	further results
CCCCOc1nc(N)c2[nH]c(=O)n(Cc3cccc(C(=O)OC)c3)c2n1	51.5	> 98	–
CCCCOc1nc(N)c2[nH]c(=O)n(Cc3ccc(OC)c(CC(=O)OC)c3)c2n1	8.1	> 98	–
CCCCOc1nc(N)c2[nH]c(=O)n(Cc3cccc(CC(=O)O)c3)c2n1	–	–	Activity (PBMC [2]): < 1.25 nM; Activity (PBMC [3]): < 1.25 nM; Activity (PBMC [4]): < 1.25 nM; Activity (PBMC [5]): < 1.25 nM; Activity (PBMC [6]): 1.25 nM; Activity (PBMC [7]): 1.25 nM
CCCCOc1nc(N)c2[nH]c(=O)n(Cc3ccc(F)c(CC(=O)OC)c3)c2n1	25.7	13.1	–
CCCCOc1nc(N)c2[nH]c(=O)n(Cc3ccc(CC(=O)OC)cc3)c2n1	10.3	21.9	–
CCCCOc1nc(N)c2[nH]c(=O)n(Cc3ccccc3C(=O)OC)c2n1	609	> 98	–
CCCCOc1nc(N)c2nc(O)n(Cc3ccccc3)c2n1	63.7	–	–
CCCCOc1nc(N)c2[nH]c(=O)n(Cc3ccccc3CC(=O)OC)c2n1	467	> 98	–
CCCCOc1nc(N)c2[nH]c(=O)n(Cc3cccc(CCC(=O)OC)c3)c2n1	87.5	> 98	–
CCCCOc1nc(N)c2[nH]c(=O)n(Cc3cc(CC(=O)OC)ccc3OC)c2n1	108	98	–
COCCOc1nc(N)c2[nH]c(=O)n(Cc3cccc(CC(=O)OC)c3)c2n1	312	1.4	–
CCOCc1nc2c(N)nc3ccccc3c2n1CC(C)(C)O [RESIQUIMOD]	–	–	Activity (PBMC [8]): < 1.25 nM; Activity (PBMC [2]): 1.25 nM; Activity (PBMC [3]): 5.61 nM; Activity (PBMC [4]): 7.26 nM; Activity (PBMC [5]): 7.75 nM; Activity (Rattus norvegicus [9]): Active; Activity (Rattus norvegicus [10]): Toxic; Activity (Rattus norvegicus [11]): Non-toxic
COCCOc1nc(N)c2[nH]c(=O)n(Cc3ccccc3)c2n1	399	–	–
CCCCOc1nc(N)c2[nH]c(=O)n(Cc3ccc(C(=O)OC)cc3)c2n1	72.9	> 98	–
CCCCOc1nc(N)c2[nH]c(=O)n(Cc3cccc(C(C)C(=O)OC)c3)c2n1 (stereo unspecified)	75	> 98	–
CCCCOc1nc(N)c2[nH]c(=O)n(Cc3cccc(CC(=O)OCC)c3)c2n1	188	9	–
CCCCOc1nc(N)c2[nH]c(=O)n(Cc3cccc(CC(=O)OC)c3)c2n1	50.1	2.6	EC50 (Toll-like receptor 8): > 10000 nM; half-life [12]: < 0.04 min; Activity (PBMC [13]): < 1.25 nM; Activity (PBMC [8]): 1.61 nM; Activity (PBMC [2]): 4.71 nM; Activity (PBMC [3]): 8.17 nM; Activity (PBMC [4]): 8.37 nM; Activity (PBMC [5]): 6.2 nM; Activity (Rattus norvegicus [14]): Dose-dependent effect
